Assay results published in ChEMBL document CHEMBL2424622, “Development of amino-pyrimidine inhibitors of c-Jun N-terminal kinase (JNK): kinase profiling guided optimization of a 1,2,3-benzotriazole lead” (Bioorg Med Chem Lett, 2013).

Columns and labels:
[1] = target: Calcium/calmodulin-dependent protein kinase type II subunit delta (Homo sapiens) (UniProt Q13557); experiment: Competitive binding affinity to CAMK2D (unknown origin) at 10 uM in presence of ATP relative to control
[2] = target: Insulin-like growth factor 1 receptor (Homo sapiens) (UniProt P08069); experiment: Competitive binding affinity to IGF1R (unknown origin) at 10 uM in presence of ATP relative to control
Chain of Insulin-like growth factor 1 receptor (Homo sapiens) (P08069 31-736 limits assumed): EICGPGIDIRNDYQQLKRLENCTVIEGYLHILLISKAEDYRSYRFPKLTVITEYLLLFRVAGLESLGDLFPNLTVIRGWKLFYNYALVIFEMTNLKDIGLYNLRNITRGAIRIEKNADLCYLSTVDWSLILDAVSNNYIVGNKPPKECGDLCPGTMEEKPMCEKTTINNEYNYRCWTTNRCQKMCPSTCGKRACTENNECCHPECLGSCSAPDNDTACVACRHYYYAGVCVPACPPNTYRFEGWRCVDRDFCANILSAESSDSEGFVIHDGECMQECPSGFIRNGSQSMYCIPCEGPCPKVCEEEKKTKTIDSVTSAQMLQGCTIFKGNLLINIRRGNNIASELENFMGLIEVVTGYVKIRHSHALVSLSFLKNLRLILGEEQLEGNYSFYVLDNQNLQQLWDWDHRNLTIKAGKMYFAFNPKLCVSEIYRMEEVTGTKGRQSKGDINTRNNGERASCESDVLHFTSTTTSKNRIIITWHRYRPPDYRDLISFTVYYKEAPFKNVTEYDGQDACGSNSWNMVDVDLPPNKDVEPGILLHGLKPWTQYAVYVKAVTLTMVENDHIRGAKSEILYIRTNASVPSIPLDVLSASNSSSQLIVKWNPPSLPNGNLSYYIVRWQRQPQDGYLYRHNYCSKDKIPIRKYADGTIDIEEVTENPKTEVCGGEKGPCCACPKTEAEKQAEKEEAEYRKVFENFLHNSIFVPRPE
Chain of Insulin-like growth factor 1 receptor (Homo sapiens) (P08069 741-1367 limits assumed): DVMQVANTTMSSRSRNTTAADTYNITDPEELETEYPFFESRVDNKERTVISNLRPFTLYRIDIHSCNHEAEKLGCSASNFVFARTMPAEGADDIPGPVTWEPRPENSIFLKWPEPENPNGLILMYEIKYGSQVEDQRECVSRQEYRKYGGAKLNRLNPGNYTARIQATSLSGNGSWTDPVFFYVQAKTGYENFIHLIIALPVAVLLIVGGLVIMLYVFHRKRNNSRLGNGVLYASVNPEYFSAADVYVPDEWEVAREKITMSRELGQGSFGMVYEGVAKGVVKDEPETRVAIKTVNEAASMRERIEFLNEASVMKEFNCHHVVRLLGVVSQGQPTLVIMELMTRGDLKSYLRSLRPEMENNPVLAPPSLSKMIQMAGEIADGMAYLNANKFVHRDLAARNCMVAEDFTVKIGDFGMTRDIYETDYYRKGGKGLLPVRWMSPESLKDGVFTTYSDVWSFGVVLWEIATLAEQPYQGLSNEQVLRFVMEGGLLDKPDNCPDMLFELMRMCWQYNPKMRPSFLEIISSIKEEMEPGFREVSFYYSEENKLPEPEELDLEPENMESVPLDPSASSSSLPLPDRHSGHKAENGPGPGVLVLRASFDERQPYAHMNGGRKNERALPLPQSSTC
Method in brief: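 In vitro ATP-site competition binding assay, part of profiling against a diverse panel of 128 kinases. Each compound was tested at a single concentration of 10 µM. Kinome selectivity was summarized as S15 selectivity scores.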

[3] = target: T1, Membrane-associated tyrosine- and threonine-specific cdc2-inhibitory kinase (Homo sapiens) (UniProt Q99640); experiment: Competitive binding affinity to PKMYT1 (unknown origin) at 10 uM in presence of ATP relative to control
T1 sequence (whole entry): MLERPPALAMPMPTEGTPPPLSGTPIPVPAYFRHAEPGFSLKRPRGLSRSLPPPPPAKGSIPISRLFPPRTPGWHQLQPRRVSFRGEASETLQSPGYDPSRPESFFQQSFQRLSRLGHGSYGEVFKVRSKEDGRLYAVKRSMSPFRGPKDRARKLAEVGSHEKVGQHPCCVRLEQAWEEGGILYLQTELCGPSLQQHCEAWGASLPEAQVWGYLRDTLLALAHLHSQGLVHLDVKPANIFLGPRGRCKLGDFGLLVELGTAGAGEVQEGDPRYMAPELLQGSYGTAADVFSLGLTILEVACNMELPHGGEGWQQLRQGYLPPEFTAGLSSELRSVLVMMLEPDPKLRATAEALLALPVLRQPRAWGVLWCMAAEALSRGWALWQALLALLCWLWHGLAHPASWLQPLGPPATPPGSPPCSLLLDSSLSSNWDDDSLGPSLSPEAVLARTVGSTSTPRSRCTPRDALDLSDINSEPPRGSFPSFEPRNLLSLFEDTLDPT
Method in brief: (§1)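 In vitro ATP-site competition binding assay across a diverse panel of 128 kinases, with compound tested at a single concentration. Kinase selectivity scores (S15) were calculated from the panel profiles.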

[4] = target: T2, Non-receptor tyrosine-protein kinase TNK1 (Homo sapiens) (UniProt Q13470); experiment: Competitive binding affinity to TNK1 (unknown origin) at 10 uM in presence of ATP relative to control
T2 sequence (whole entry): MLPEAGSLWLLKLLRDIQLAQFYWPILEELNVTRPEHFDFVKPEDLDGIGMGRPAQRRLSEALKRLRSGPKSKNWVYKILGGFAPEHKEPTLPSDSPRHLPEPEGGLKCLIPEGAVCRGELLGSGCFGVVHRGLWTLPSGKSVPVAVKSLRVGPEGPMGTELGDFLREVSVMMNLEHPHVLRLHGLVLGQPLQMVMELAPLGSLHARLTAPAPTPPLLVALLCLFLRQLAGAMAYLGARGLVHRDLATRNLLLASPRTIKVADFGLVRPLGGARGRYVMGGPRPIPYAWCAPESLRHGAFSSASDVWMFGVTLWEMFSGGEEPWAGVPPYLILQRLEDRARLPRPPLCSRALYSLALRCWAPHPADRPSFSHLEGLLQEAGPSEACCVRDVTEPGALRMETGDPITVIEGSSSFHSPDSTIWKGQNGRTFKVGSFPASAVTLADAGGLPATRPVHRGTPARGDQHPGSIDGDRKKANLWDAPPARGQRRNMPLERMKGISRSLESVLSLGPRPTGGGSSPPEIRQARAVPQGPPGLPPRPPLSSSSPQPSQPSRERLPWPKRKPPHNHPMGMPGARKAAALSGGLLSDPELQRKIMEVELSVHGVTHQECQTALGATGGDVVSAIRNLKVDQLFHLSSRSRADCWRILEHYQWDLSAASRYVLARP

[5] = target: T3, Tyrosine-protein kinase TXK (Homo sapiens) (UniProt P42681); experiment: Competitive binding affinity to TXK (unknown origin) at 10 uM in presence of ATP relative to control; method in brief: as §1
T3 sequence (whole entry): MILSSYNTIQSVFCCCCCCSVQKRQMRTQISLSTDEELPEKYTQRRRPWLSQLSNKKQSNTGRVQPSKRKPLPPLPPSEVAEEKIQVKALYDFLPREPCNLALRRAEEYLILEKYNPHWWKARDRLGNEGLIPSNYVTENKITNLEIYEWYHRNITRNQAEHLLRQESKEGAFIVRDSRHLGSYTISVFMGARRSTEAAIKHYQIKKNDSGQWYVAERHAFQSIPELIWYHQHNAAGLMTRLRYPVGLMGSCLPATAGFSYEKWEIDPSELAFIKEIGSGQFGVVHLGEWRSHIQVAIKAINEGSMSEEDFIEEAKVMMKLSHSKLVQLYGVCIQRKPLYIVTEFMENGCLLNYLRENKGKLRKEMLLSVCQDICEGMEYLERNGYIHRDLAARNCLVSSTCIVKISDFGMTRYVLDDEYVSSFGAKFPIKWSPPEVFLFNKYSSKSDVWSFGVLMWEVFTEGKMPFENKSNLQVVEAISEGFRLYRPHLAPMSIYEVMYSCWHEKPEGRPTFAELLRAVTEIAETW

[6] = target: T4, Mitogen-activated protein kinase 12 (Homo sapiens) (UniProt P53778); experiment: Competitive binding affinity to p38-gamma (unknown origin) at 10 uM in presence of ATP relative to control; method in brief: as §1
T4 sequence (whole entry): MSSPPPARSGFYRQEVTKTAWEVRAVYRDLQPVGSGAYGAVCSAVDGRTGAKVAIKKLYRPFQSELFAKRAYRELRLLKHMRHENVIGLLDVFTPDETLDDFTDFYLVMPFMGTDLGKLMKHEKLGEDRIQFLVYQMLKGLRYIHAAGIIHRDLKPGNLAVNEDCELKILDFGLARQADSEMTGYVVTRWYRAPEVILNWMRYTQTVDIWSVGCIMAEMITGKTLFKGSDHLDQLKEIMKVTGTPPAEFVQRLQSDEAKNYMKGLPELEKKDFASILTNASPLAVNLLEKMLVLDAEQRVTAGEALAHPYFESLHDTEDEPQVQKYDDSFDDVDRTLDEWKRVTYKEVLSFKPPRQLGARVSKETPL

Chain of Calcium/calmodulin-dependent protein kinase type II subunit delta (Homo sapiens) (Q13557 whole entry): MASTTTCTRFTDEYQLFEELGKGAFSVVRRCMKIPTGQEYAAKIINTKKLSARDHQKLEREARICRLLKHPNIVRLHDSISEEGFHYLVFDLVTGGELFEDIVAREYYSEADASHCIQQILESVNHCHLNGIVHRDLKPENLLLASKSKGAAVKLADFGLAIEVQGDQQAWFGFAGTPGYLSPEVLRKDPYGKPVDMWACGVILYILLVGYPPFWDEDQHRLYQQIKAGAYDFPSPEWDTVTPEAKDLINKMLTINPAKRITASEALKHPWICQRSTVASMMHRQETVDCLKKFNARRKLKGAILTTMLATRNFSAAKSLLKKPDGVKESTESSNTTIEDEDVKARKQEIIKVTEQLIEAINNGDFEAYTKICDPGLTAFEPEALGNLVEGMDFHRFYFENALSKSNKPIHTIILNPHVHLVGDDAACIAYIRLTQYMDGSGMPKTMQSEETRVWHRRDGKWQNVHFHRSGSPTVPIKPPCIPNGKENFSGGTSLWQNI

O[C@H]1CC[C@H](Nc2nccc(-n3ccc4ccccc43)n2)CC1
inhibition [1]: 85% | inhibition [2]: < 50% | inhibition [3]: < 50% | inhibition [4]: < 50% | inhibition [5]: < 50% | inhibition [6]: < 50%

N[C@H]1CC[C@H](Nc2nccc(-n3nnc4ccccc43)n2)CC1
inhibition [1]: 83% | inhibition [2]: < 50% | inhibition [3]: < 50% | inhibition [5]: < 50% | inhibition [6]: < 50%

O[C@H]1CC[C@H](Nc2nccc(-n3nnc4ccccc43)n2)CC1
inhibition [1]: 74% | inhibition [2]: < 50% | inhibition [3]: < 50% | inhibition [4]: < 50% | inhibition [5]: < 50% | inhibition [6]: 96%

O[C@H]1CC[C@H](Nc2nccc(-n3ncc4ccccc43)n2)CC1
inhibition [1]: 93% | inhibition [2]: < 50% | inhibition [3]: < 50% | inhibition [4]: < 50% | inhibition [5]: < 50% | inhibition [6]: < 50%

O=C([C@H]1CC[C@H](Nc2nccc(-n3nnc4ccccc43)n2)CC1)N1CCOCC1
inhibition [1]: < 50% | inhibition [2]: < 50% | inhibition [3]: < 50% | inhibition [5]: < 50% | inhibition [6]: < 50%

O[C@H]1CC[C@H](Nc2nccc(-c3n[nH]c4ccccc34)n2)CC1
inhibition [1]: 91% | inhibition [2]: 95% | inhibition [3]: 89% | inhibition [4]: 81% | inhibition [5]: < 50% | inhibition [6]: < 50%
